{"source": "ChEMBL document CHEMBL2034893", "about": "“Selective inhibition of human type-5 17β-hydroxysteroid dehydrogenase (AKR1C3) by baccharin, a component of Brazilian propolis” (J Nat Prod, 2012)", "key": {"[1]": {"biological_target": "T1, Aldo-keto reductase family 1 member C3 (Homo sapiens, UniProt P42330)", "T1 sequence (P42330 whole entry)": "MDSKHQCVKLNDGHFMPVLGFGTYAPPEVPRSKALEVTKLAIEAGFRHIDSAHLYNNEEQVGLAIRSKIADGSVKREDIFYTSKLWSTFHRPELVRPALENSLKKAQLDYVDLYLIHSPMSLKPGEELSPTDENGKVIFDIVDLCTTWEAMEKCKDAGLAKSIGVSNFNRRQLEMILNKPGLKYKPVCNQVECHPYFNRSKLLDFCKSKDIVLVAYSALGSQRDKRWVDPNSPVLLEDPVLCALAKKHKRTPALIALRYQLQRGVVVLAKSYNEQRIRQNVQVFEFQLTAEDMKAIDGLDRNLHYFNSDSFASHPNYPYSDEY", "assay": "Inhibition of human recombinant AKR1C3 expressed in Escherichia coli JM109 cells using S-tetralol as substrate at 100 uM by fluorometry"}, "[2]": {"biological_target": "T2, Aldo-keto reductase family 1 member C1 (Homo sapiens, UniProt Q04828)", "T2 sequence (Q04828 whole entry)": "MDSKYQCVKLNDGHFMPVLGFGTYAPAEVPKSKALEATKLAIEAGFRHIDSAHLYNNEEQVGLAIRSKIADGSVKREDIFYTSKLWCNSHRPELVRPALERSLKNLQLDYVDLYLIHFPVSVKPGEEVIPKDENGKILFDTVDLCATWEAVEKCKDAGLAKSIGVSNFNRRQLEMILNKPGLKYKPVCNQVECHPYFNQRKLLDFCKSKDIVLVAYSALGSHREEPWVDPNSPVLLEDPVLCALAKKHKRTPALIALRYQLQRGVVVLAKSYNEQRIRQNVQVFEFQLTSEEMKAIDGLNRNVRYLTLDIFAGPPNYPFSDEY", "assay": "Inhibition of AKR1C1-mediated progesterone reduction in human A549 cells at 0.2 to 5 uM incubated for 2 hrs prior to substrate addition measured after 6 hrs by LC/MS analysis", "format": "cell-based", "outline": "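A549 cells were grown in DMEM with 10% FBS at 37 °C under 5% CO2. They were pretreated 2 h with inhibitor in serum-free medium, then given 30 μM progesterone for 6 h. Medium steroids were extracted twice with ethyl acetate. Progesterone and 20α-hydroxyprogesterone were quantified by LC/MS (chiral column, total-ion monitoring). Percent inhibition of reduction is the mean of two independent experiments.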"}, "[3]": {"biological_target": "T1, Aldo-keto reductase family 1 member C3", "assay": "Inhibition of human recombinant AKR1C3 expressed in Escherichia coli JM109 cells using S-tetralol as substrate by fluorometry"}, "[4]": {"biological_target": "T1, Aldo-keto reductase family 1 member C3", "assay": "Competitive inhibition of human recombinant AKR1C3 expressed in Escherichia coli JM109 cells using S-tetralol as substrate by fluorometry", "outline": "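Recombinant enzymes (wild-type or mutant) were expressed in E. coli JM109 and purified to homogeneity. Activity was NADP+-linked S-tetralol oxidation at 25 °C in 0.1 M potassium phosphate, pH 7.4, with saturating 0.25 mM NADP+ and five S-tetralol levels (0.33−2 mM). NADPH fluorescence was read at ex 340/em 455 nm. Ki is the mean ± SD of at least three determinations.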"}, "[5]": {"biological_target": "T1, Aldo-keto reductase family 1 member C3", "assay": "Noncompetitive inhibition of human recombinant AKR1C3 expressed in Escherichia coli JM109 cells using S-tetralol as substrate by fluorometry in presence of NADP+"}, "PC-3 [6]": {"system": "PC-3", "assay": "Growth inhibition of human PC3 cells at 50 uM after 72 hrs by MTT assay relative to untreated control", "format": "functional", "conditions": "PC-3, 72 h, read-out: GI"}, "PC-3 [7]": {"system": "PC-3", "assay": "Growth inhibition of human PC3 cells overexpressing AKR1C3 at 50 uM after 72 hrs by MTT assay relative to untreated control", "format": "functional", "conditions": "PC-3, 72 h, read-out: GI"}, "[8]": {"biological_target": "Aldo-keto reductase family 1 member C4 (Homo sapiens, UniProt P17516)", "sequence (P17516 whole entry)": "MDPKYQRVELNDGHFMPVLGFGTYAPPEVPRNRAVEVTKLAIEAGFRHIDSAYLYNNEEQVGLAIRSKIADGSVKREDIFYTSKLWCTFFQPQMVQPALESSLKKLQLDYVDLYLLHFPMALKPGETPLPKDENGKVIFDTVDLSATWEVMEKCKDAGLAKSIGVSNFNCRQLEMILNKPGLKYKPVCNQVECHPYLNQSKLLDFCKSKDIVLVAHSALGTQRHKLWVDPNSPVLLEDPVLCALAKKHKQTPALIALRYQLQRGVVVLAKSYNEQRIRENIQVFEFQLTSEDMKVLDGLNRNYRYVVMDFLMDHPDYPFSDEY", "assay": "Inhibition of human recombinant GST-tagged AKR1C4 expressed in Escherichia coli using S-tetralol as substrate by fluorometry", "outline": "(§1)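 Purified recombinant enzyme was assayed at 25 °C in 0.1 M potassium phosphate, pH 7.4, with 0.25 mM NADP+ and S-tetralol (0.1 mM for AKR1C1, 1 mM for AKR1C4). The rate of NADPH fluorescence increase was read at ex 340/em 455 nm. IC50 is the mean ± SD of at least three determinations.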"}, "[9]": {"biological_target": "T2, Aldo-keto reductase family 1 member C1", "assay": "Inhibition of human recombinant GST-tagged AKR1C1 expressed in Escherichia coli using S-tetralol as substrate by fluorometry", "outline": "as §1"}, "[10]": {"biological_target": "Aldo-keto reductase family 1 member C2 (Homo sapiens, UniProt P52895)", "sequence (P52895 whole entry)": "as the sequence (Q04828 whole entry) above, with T38V, R47H, L54V, C87S, V151M, R170H, Q172L counted along it", "assay": "Inhibition of human recombinant AKR1C2 expressed in Escherichia coli using S-tetralol as substrate by fluorometry"}, "[11]": {"biological_target": "T1, Aldo-keto reductase family 1 member C3", "assay": "Inhibition of human AKR1C3 using S-(+)-1,2,3,4-tetrahydro-1-naphthol as substrate", "outline": "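Recombinant human AKR1C3, purified to homogeneity. NADP+-linked S-tetralol oxidation at 25 °C in 0.1 M potassium phosphate pH 7.4 with 0.25 mM NADP+ and 1 mM S-tetralol. Rate followed by NADPH fluorescence (excitation 340 nm, emission 455 nm). IC50 given as mean ± SD of at least three determinations.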"}}, "note": "Calls of active or inactive are those of the source. The calls are words filed in the database; no cut-off is given here."}
{"smiles": "O=C(O)/C=C/c1ccc(O)c(O)c1", "values": [{"measurement": "inhibition", "setting": "[1]", "result": 36, "unit": "%"}]}
{"smiles": "O=C(O)/C=C/c1ccc(O)cc1", "values": [{"measurement": "inhibition", "setting": "[1]", "result": 22, "unit": "%"}]}
{"smiles": "O=C(O)c1cc(-c2ccccc2)cc(Br)c1O", "values": [{"measurement": "inhibition", "setting": "[2]", "result": "Active"}]}
{"smiles": "CC(C)=CCc1cc(/C=C/C(=O)O)cc(CC=C(C)C)c1O", "note": "[ARTEPILLIN]", "values": [{"measurement": "IC50", "setting": "[3]", "result": 1, "unit": "µM"}, {"measurement": "Ki", "setting": "[4]", "result": 0.68, "unit": "µM"}, {"measurement": "Ki", "setting": "[5]", "result": 0.68, "unit": "µM"}]}
{"smiles": "CC(C)=CCc1cc(/C=C/C(=O)O)ccc1OC(=O)CCc1ccccc1", "note": "[BACCHARIN]", "values": [{"measurement": "inhibition of growth at 50 µM", "setting": "PC-3 [6]", "result": 35, "unit": "%"}, {"measurement": "inhibition of growth at 50 µM", "setting": "PC-3 [7]", "result": 43, "unit": "%"}]}
{"smiles": "O=C(/C=C/c1ccc(O)c(O)c1)OCCc1ccccc1", "note": "[CAFFEIC ACID PHENETHYL ESTER]", "values": [{"measurement": "IC50", "setting": "[8]", "result": 2.3, "unit": "µM"}, {"measurement": "IC50", "setting": "[3]", "result": 1.7, "unit": "µM"}, {"measurement": "IC50", "setting": "[9]", "result": 13, "unit": "µM"}, {"measurement": "IC50", "setting": "[10]", "result": 6, "unit": "µM"}]}
{"smiles": "COc1ccc2c(c1)c(CC(=O)O)c(C)n2C(=O)c1ccc(Cl)cc1", "note": "[INDOMETHACIN]", "values": [{"measurement": "IC50", "setting": "[8]", "result": 54, "unit": "µM"}, {"measurement": "IC50", "setting": "[9]", "result": 130, "unit": "µM"}, {"measurement": "IC50", "setting": "[10]", "result": 75, "unit": "µM"}]}
{"smiles": "Cc1c(Cl)cccc1Nc1ccccc1C(=O)O", "note": "[TOLFENAMIC ACID]", "values": [{"measurement": "Ki", "setting": "[11]", "result": 0.008, "unit": "µM"}]}
